{"data": "Results gathered from unrelated publications", "MTNR1A": "Melatonin receptor type 1A (MTNR1A, Homo sapiens, UniProt P48039)", "note": "Each line is one published result; the experiments were not run side by side."}
{"Compound": "COc1ccc2cccc(C(CO)CNC(=O)CF)c2c1 (stereo not drawn)", "target": "MTNR1A", "assay": "cAMP, agonist, TR-FRET", "system": "CHO-K1", "setting": "20 min", "measurement": "Emax", "result": "93%"}
{"Compound": "Nc1ncc(-c2nc(N3CCOCC3)nc(N3CCOCC3)n2)c(C(F)F)n1", "target": "Aurora kinase A (AURKA, Homo sapiens, UniProt O14965)", "assay": "binding, competition with immobilised ligand", "setting": "10 µM", "measurement": "remaining binding", "result": "52%"}
{"Compound": "CCN(CC)CCCC[C@H](NC(=O)[C@H](CC(C)C)NC(=O)[C@H](C)NC(=O)[C@H](Cc1ccccc1)NC(=O)c1ccc(C(C)(C)C)cc1)C(=O)N[C@@H](CO)C(=O)OC", "target": "BRWD3 (Homo sapiens, UniProt Q6RI45)", "assay": "thermal stability, DSF", "setting": "25 µM", "measurement": "ΔTm", "result": "-0.57 °C"}
{"Compound": "Cc1ccccc1N(C)C(=O)Oc1nsnc1N1CCCCC1", "target": "Fatty-acid amide hydrolase 1 (FAAH, Homo sapiens, UniProt O00519)", "assay": "enzyme activity, inhibitor", "setting": "10 µM, cell membranes", "measurement": "inhibition", "result": "40%"}
{"Compound": "Cc1nn(C)cc1-c1nc2c(N3CCN(Cc4ccc(Cl)cc4)CC3)c(Cl)cnc2[nH]1", "target": "Receptor-type tyrosine-protein kinase FLT3 (FLT3, Homo sapiens, UniProt P36888, K663Q)", "assay": "binding, competition with immobilised ligand", "setting": "1 µM", "measurement": "remaining binding", "result": "0.8%"}
{"Compound": "C#Cc1n[nH]c2c(-c3cn(C(C)c4ccccn4)c(=O)[nH]c3=O)cc(F)cc12 (stereo not drawn)", "target": "Myotonin-protein kinase (DMPK, Homo sapiens, UniProt Q09013)", "assay": "enzyme activity, inhibitor", "setting": "1 µM", "measurement": "inhibition", "result": "1.2%"}
{"Compound": "COc1ncccc1-c1cnn2ccc(N3CCN(C(=O)OC(C)C)CC3)nc12", "target": "BMP-2-inducible protein kinase (BMP2K, Homo sapiens, UniProt Q9NSY1)", "assay": "binding, competition with immobilised ligand", "setting": "1 µM", "measurement": "remaining binding", "result": "3.5%"}
{"Compound": "COc1ccc2[nH]cc(CCNC(=O)CI)c2c1", "target": "MTNR1A", "assay": "cAMP, agonist, TR-FRET", "system": "CHO-K1", "setting": "20 min", "measurement": "Emax", "result": "103%"}
{"Compound": "COCc1c(-c2cc3cc(C)cc(OC)c3s2)c2c(N)ncnn2c1CN1CCNC(=O)C1", "target": "5-hydroxytryptamine receptor 2C (HTR2C, Homo sapiens, UniProt P28335)", "assay": "ligand displacement, radioligand", "setting": "10 µM", "measurement": "inhibition", "result": "30%"}
